Experimental data published in ChEMBL document CHEMBL1157565, “Discovery of 1-[3-(4-bromo-2-methyl-2h-pyrazol-3-yl)-4-methoxyphenyl]-3-(2,4-difluorophenyl)urea (nelotanserin) and related 5-hydroxytryptamine2A inverse agonists for the treatment of insomnia” (J Med Chem, 2010).
The source made the active and inactive calls. No cut-off for these calls is given here.

Legend:
[1] = molecular target: T1, 5-hydroxytryptamine receptor 2C (Homo sapiens, UniProt P28335); assay: Displacement of [3H]DOI from human recombinant 5HT2C receptor expressed in HEK293 cells by scintillation counting; assay type: cell-based; settings: in the assay text read “[125I]DOI” for “[3H]DOI”
T1 sequence (P28335 whole entry): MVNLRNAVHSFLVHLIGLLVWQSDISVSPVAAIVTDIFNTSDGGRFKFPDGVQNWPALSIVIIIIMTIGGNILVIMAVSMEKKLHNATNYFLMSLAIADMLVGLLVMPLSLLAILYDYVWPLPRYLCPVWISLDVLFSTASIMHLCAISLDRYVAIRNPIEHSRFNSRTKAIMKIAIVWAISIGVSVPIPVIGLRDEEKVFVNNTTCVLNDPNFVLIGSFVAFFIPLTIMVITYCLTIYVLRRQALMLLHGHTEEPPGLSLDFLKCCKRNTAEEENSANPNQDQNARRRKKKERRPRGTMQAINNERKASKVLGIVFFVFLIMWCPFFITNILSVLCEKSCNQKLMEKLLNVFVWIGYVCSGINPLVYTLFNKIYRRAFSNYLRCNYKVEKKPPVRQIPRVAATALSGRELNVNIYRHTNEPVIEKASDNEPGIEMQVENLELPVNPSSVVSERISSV
How it was run: (§1)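 Crude membranes (5-25 μg protein) from HEK293 cells stably expressing human 5-HT2A or 5-HT2C. Radioligand [125I]DOI at 0.5 nM final; 10 μM cold DOI defines nonspecific binding. Buffer 20 mM HEPES pH 7.4, 10 mM MgCl2; 1 h at room temperature. Eight concentrations (1 pM–10 μM), each in triplicate. Vacuum filtration on GF/C, Tris wash, scintillation counting; pKi.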

[2] = molecular target: T2, 5-hydroxytryptamine receptor 2A (Homo sapiens, UniProt P28223); assay: Activity at human 5HT2A receptor expressed in HEK293 cells assessed as [3H]inositol phosphate production by scintillation counting; assay type: functional, cell-based
How it was run: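 HEK-293 cells transiently transfected with a mutated, constitutively active h5-HT2A receptor, labeled 18 h with […] [3H]myoinositol in serum- and myoinositol-free DMEM. Then 3 h at 37 °C in HBSS with LiCl (10 mM final), pargyline and compound. Lysis with ice-cold 0.1 M formic acid; total [3H]IP separated on AG1-X8 resin and counted by scintillation. Inverse-agonist pIC50.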

[3] = molecular target: T2, 5-hydroxytryptamine receptor 2A; assay: Displacement of [125I]DOI from human recombinant 5HT2A receptor expressed in HEK293 cells by scintillation counting
[4] = molecular target: T1, 5-hydroxytryptamine receptor 2C; assay: Displacement of [125I]DOI from human recombinant 5HT2C receptor expressed in HEK293 cells by scintillation counting
[5] = molecular target: T2, 5-hydroxytryptamine receptor 2A; assay: Displacement of [3H]DOI from human recombinant 5HT2A receptor expressed in HEK293 cells by scintillation counting; assay type: cell-based; settings: in the assay text read “[125I]DOI” for “[3H]DOI”; how it was run: as §1
Rattus norvegicus [6] = assay: Effect on behavioral activity in po dosed Sprague-Dawley rat assessed as reversal of DOI-induced inhibition of rearing behavior; assay type: functional
How it was run: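 Adult male Sprague-Dawley rats dosed orally with compound 45 min before DOI (0.3 mg/kg), which lowers rearing. Fifteen minutes later, rearing recorded in photocell-monitored locomotor activity cages. A dose-response curve for reversal of DOI-induced rearing decrease yields an ED50.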

Rattus norvegicus [7] = assay: Effect on behavioral activity in Wistar rat assessed as increase in non-rapid eye movement bout length at 1 mg/kg, po after 2 hrs; assay type: functional, organism-based; parameters: dose 1 mg/kg
How it was run: (§2)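 Male Wistar rats (300 ± 25 g) implanted for continuous EEG/EMG recording, 1 week recovery. Repeated-measures design: each rat received each treatment, including 80% Tween-80 vehicle, in random order by oral gavage. Non-REM sleep parameters scored hourly after dosing; at least five rats per compound.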

[8] = AUC (0 to infinity) in Wistar rat at 1.0 mg/kg, po; assay type: ADME, organism-based; parameters: time infinity, dose 1 mg/kg, route oral; settings: plasma
How it was run: (§3)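 Male Wistar rats, fasted overnight, single oral dose in 80% Tween-80/20% water. Jugular vein blood sampled serially over 24 h ([…]); sodium-heparin plasma stored at -70 °C, quantified by HPLC/MS/MS (LLOQ 1 ng/mL, ULOQ 2000 ng/mL). n = 2-3 animals; noncompartmental analysis; values as mean ± SD.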

Rattus norvegicus [9] = assay: Effect on behavioral activity in Wistar rat assessed as increase in non-rapid eye movement delta power at 1 mg/kg, po after 2 hrs; assay type: functional, organism-based; parameters: dose 1 mg/kg; how it was run: as §2
[10] = Half life in Wistar rat at 1.0 mg/kg, po; assay type: ADME, organism-based; parameters: dose 1 mg/kg, route oral; settings: in vivo; how it was run: as §3
[11] = Tmax in Wistar rat at 1.0 mg/kg, po; assay type: ADME, organism-based; parameters: dose 1 mg/kg, route oral; settings: in vivo; how it was run: as §3
[12] = Cmax in Wistar rat at 1.0 mg/kg, po; assay type: ADME, organism-based; parameters: dose 1 mg/kg, route oral; settings: in vivo; how it was run: as §3
Rattus norvegicus [13] = assay: Effect on behavioral activity in Wistar rat assessed as increase in non-rapid eye movement delta power at 1.4 mg/kg, po after 4 hrs; assay type: functional, organism-based; parameters: dose 1.4 mg/kg; how it was run: as §2
Rattus norvegicus [14] = assay: Effect on behavioral activity in Wistar rat assessed as decrease in number of non-rapid eye movement bouts at 1.4 mg/kg, po after 2 hrs; assay type: functional, organism-based; parameters: dose 1.4 mg/kg; how it was run: as §2
[15] = Tmax in Wistar rat at 1.4 mg/kg, po; assay type: ADME, organism-based; parameters: dose 1.4 mg/kg, route oral; settings: in vivo; how it was run: as §3
Rattus norvegicus [16] = assay: Effect on behavioral activity in Wistar rat assessed as increase in non-rapid eye movement bout length at 1.4 mg/kg, po after 1 hrs; assay type: functional, organism-based; parameters: dose 1.4 mg/kg; how it was run: as §2
[17] = Half life in Wistar rat at 1.4 mg/kg, po; assay type: ADME, organism-based; parameters: dose 1.4 mg/kg, route oral; settings: in vivo; how it was run: as §3
[18] = AUC (0 to infinity) in Wistar rat at 1.4 mg/kg, po; assay type: ADME, organism-based; parameters: time infinity, dose 1.4 mg/kg, route oral; settings: plasma; how it was run: as §3
[19] = Cmax in Wistar rat at 1.4 mg/kg, po; assay type: ADME, organism-based; parameters: dose 1.4 mg/kg, route oral; settings: in vivo; how it was run: as §3
[20] = molecular target: 5-hydroxytryptamine receptor 2A (Rattus norvegicus, UniProt P14842); assay: Displacement of [125I]DOI from rat recombinant 5HT2A receptor by scintillation counting
5-hydroxytryptamine receptor 2A (Rattus norvegicus, UniProt P14842), sequence (P14842 whole entry): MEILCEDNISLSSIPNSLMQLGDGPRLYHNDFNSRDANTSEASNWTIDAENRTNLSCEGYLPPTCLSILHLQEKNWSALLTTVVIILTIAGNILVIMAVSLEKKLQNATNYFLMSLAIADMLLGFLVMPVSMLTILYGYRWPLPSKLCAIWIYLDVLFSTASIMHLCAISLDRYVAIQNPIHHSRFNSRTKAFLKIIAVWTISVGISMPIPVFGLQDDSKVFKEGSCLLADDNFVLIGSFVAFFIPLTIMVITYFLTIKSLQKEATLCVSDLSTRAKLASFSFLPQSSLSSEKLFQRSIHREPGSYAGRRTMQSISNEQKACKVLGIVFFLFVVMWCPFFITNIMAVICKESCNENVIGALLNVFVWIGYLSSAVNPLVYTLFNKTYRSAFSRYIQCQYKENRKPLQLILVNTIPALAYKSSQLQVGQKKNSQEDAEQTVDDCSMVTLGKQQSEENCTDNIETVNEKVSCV

T2 sequence (P28223 whole entry): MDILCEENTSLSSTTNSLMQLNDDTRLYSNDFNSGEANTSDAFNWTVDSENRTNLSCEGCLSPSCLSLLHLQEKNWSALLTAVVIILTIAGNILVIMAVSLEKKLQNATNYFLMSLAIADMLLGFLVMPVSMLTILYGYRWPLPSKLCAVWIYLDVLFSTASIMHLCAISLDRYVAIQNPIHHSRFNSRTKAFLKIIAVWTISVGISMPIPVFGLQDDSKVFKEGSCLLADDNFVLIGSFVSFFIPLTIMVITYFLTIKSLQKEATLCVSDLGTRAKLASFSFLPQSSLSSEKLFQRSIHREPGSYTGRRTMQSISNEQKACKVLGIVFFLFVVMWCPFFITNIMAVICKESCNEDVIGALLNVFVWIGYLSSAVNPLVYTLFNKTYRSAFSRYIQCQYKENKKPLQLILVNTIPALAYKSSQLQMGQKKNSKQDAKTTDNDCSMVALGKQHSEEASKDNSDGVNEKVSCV

Ki [1] | IC50 ([2]; read-out: pIC50 (converted)) | Ki [3] | Ki [4] | Ki [5] | SMILES | further results
10 nM | 1.58 nM | 0.316 nM |  |  | CC(C)Oc1ccc(NC(=O)Nc2ccc(Cl)cc2)cc1-c1c(Br)cnn1C | 
 | 0.501 nM |  | 3.98 nM | 0.251 nM | COc1ccc(NC(=O)Nc2ccc(Br)cc2)cc1-c1c(Br)cnn1C | 
 | 1 nM |  | 3.98 nM | 0.251 nM | COc1ccc(NC(=O)Nc2ccc(F)cc2)cc1-c1c(Br)cnn1C(C)C | 
126 nM | 0.398 nM |  |  | 0.501 nM | COc1ccc(NC(=O)Nc2ccc(OC)c(-c3c(Br)cnn3C)c2)cc1 | 
50.1 nM |  | 0.398 nM |  |  | Cn1ncc(Br)c1-c1cc(NC(=O)Nc2ccc(Cl)cc2)ccc1O | 
 |  |  | 398 nM | 1 nM | COc1ccc(NC(=O)Nc2ccccc2F)cc1-c1c(Br)cnn1C | 
25.1 nM | 2.51 nM | 0.316 nM |  |  | COc1ccc(NC(=O)Nc2ccc(C(C)C)cc2)cc1-c1c(Br)cnn1C | 
15.8 nM | 0.398 nM |  |  | 0.251 nM | COc1ccc(NC(=O)Nc2cccc(Cl)c2)cc1-c1c(Br)cnn1C | 
10 nM | 0.794 nM |  |  | 0.501 nM | COc1ccc(NC(=O)Nc2ccc(Cl)cc2)cc1-c1c(Br)cnn1C | ED50 (Rattus norvegicus [6]): 0.5 mg/kg; IC50 [2]: 0.7 nM; Activity (Rattus norvegicus [7]): Active; AUC(0-inf) [8]: 281 ng·h/mL; Activity (Rattus norvegicus [9]): Active; half-life [10]: 3 h; Tmax [11]: 3 h; Cmax [12]: 45 ng/mL
 | 6.31 nM |  | 63.1 nM | 0.501 nM | COc1ccc(NC(=O)Nc2cccc(C#N)c2)cc1-c1c(Br)cnn1C | 

The next lines start with the compound.

SMILES | Ki [1] | IC50 ([2]; read-out: pIC50 (converted)) | Ki [3] | Ki [4] | Ki [5] | further results
Cn1ncc(Br)c1-c1cc(NC(=O)Nc2ccc(Cl)cc2)ccc1OCc1ccc(Cl)cc1 | 251 nM | 12.6 nM |  |  | 20 nM | 
COc1ccc(NC(=O)Nc2ccc(Cl)c(C(F)(F)F)c2)cc1-c1c(Br)cnn1C |  | 0.794 nM | 0.316 nM | 3.16 nM |  | 
Cn1ncc(Br)c1-c1cc(NC(=O)Nc2ccc(Cl)cc2)ccc1OCCc1ccccc1 | 794 nM | 50.1 nM | 6.31 nM |  |  | 
COc1ccc(NC(=O)Nc2ccc(Cl)cc2Cl)cc1-c1c(Br)cnn1C | 25.1 nM | 1.26 nM |  |  | 0.2 nM | 
COc1ccc(NC(=O)Nc2ccc(F)c(F)c2)cc1-c1c(F)cnn1C |  | 2.51 nM |  | 398 nM | 1.26 nM | 
COc1ccc(NC(=O)Nc2cc(C(F)(F)F)cc(C(F)(F)F)c2)cc1-c1c(Br)cnn1C |  | 2 nM | 0.398 nM | 31.6 nM |  | 
COc1ccc(NC(=O)Nc2ccc(F)cc2F)cc1-c1c(Cl)cnn1C |  | 1 nM | 0.631 nM | 316 nM |  | 
COc1ccc(NC(=O)Nc2ccc(F)cc2F)cc1-c1c(Br)cnn1C [NELOTANSERIN] | 158 nM | 0.631 nM | 0.631 nM |  |  | Activity (Rattus norvegicus [13]): Active; ED50 (Rattus norvegicus [6]): 0.7 mg/kg; Activity (Rattus norvegicus [14]): Active; Tmax [15]: 3 h; Activity (Rattus norvegicus [16]): Active; half-life [17]: 3 h; AUC(0-inf) [18]: 298 ng·h/mL; Cmax [19]: 44 ng/mL; Ki [20]: 5.01 nM
